{"data": "Measured values of several laboratories", "target": "Fibroblast growth factor receptor 4 (FGFR4, Homo sapiens, UniProt P22455)"}
{"Compound": "C=CC(=O)N1CCC(C(=O)NCC(=O)N2CCN(c3nc(-c4cnc(N)nc4C(F)F)nc(N4CCOCC4)n3)CC2)CC1", "effect on": "binding", "technique": "competition with immobilised ligand", "concentration": "1 µM", "remaining binding [%]": 100}
{"Compound": "C[C@H](c1ccc(F)cc1)N(Cc1cccc(C(=O)O)c1)C(=O)c1cnc2ccccc2c1", "effect on": "cell-free assay", "technique": "competition with immobilised ligand", "concentration": "1 µM", "remaining binding [%]": 91}
{"Compound": "O=C(c1ccc(Nc2ncc(Cl)c(-c3ccc(Cl)s3)n2)cc1)N1CCC(N2CCCC2)CC1", "effect on": "binding", "technique": "competition with immobilised ligand", "concentration": "1 µM", "remaining binding [%]": 60}
{"Compound": "O=C(Nc1c[nH]nc1C(=O)NC1CCNCC1)c1cc(F)cc(F)c1", "effect on": "binding", "technique": "competition with immobilised ligand", "concentration": "1 µM", "remaining binding [%]": 100}
{"Compound": "CN(c1nccc(-c2cnn3ncccc23)n1)C1CC1", "effect on": "binding", "concentration": "1 µM", "remaining binding [%]": 99}
{"Compound": "N#CC1(c2ccccn2)CCN(Cc2cc(C(=O)N3CCCC3)c(=O)n3ccccc23)CC1", "effect on": "cell-free assay", "technique": "competition with immobilised ligand", "concentration": "1 µM", "remaining binding [%]": 90}
{"Compound": "COc1cnc(Nc2cccc(S(N)(=O)=O)c2)nc1N1CCN(c2ccccc2)CC1", "effect on": "binding", "technique": "competition with immobilised ligand", "concentration": "1 µM", "remaining binding [%]": 98}
{"Compound": "CCc1ccccc1C(=O)Nc1n[nH]c2c(C)c(F)c(C3C(C#N)=C(C)N(C)C(C)=C3C#N)cc12", "effect on": "cell-free assay", "technique": "competition with immobilised ligand", "concentration": "1 µM", "remaining binding [%]": 100}
{"Compound": "c1cncc(-c2cccc(Nc3nccc(NC4CCCCC4)n3)c2)c1", "effect on": "binding", "technique": "competition with immobilised ligand", "concentration": "10 µM", "remaining binding [%]": 94}
{"Compound": "CN(CCCC(F)(F)F)c1nccc(-c2cnn3ncccc23)n1", "effect on": "binding", "concentration": "1 µM", "remaining binding [%]": 96}
{"Compound": "O=C(Nc1ccc(Oc2ccc(F)cc2)cc1)N1CCc2ncccc2[C@H]1c1ccc(F)cc1", "effect on": "cell-free assay", "technique": "competition with immobilised ligand", "concentration": "1 µM", "remaining binding [%]": 95}
{"Compound": "O=C(c1ccc(Nc2nccc(-c3cc4ccccc4s3)n2)cc1)N1CCC(N2CCCC2)CC1", "effect on": "binding", "technique": "competition with immobilised ligand", "concentration": "1 µM", "remaining binding [%]": 99}
{"Compound": "F[C@@H]1CCN(c2nccc(-c3cnn4ncccc34)n2)C1", "effect on": "binding", "concentration": "1 µM", "remaining binding [%]": 100}
{"Compound": "O=C(c1ccc(Nc2ncc(Cl)c(-c3cc4ccccc4s3)n2)cc1)N1CCC(N2CCCC2)CC1", "effect on": "binding", "technique": "competition with immobilised ligand", "concentration": "1 µM", "remaining binding [%]": 77}
{"Compound": "CCOCCn1cc(C(=O)Nc2ccc(-n3nc(-c4cccnc4)cc3C(F)(F)F)cn2)ccc1=O", "effect on": "cell-free assay", "technique": "competition with immobilised ligand", "concentration": "1 µM", "remaining binding [%]": 100}
{"Compound": "N[C@H]1CCN(c2nccc(-c3cnn4ncccc34)n2)C1", "effect on": "binding", "concentration": "1 µM", "remaining binding [%]": 100}
{"Compound": "CN(C(=O)c1ccccc1)c1cc(N(C)c2ccc3c(c2)CCc2ccc(C(=O)NCCN4CCOCC4)cc2C3=O)ccc1F", "effect on": "cell-free assay", "technique": "competition with immobilised ligand", "concentration": "1 µM", "remaining binding [%]": 100}
{"Compound": "Nc1ncc2c(n1)-c1c([nH]c3ccc(C#CC4CC4)cc13)CCCC2", "effect on": "binding", "technique": "competition with immobilised ligand", "concentration": "1 µM", "remaining binding [%]": 98}
{"Compound": "C[C@H]1CCN(c2nccc(-c3cnn4ncccc34)n2)C1", "effect on": "binding", "concentration": "1 µM", "remaining binding [%]": 76}
{"Compound": "COc1ncc2cc3ccccc3nc2c1C#N", "effect on": "cell-free assay", "technique": "competition with immobilised ligand", "concentration": "5 µM", "remaining binding [%]": 88}
{"Compound": "c1cnn2ncc(-c3ccnc(N4CCC45COC5)n3)c2c1", "effect on": "binding", "concentration": "1 µM", "remaining binding [%]": 91}
{"Compound": "CS(=O)(=O)c1cc(C2(NC(=O)c3cncc4c3cnn4-c3ccc(F)cc3)CC2)ccn1", "effect on": "cell-free assay", "technique": "competition with immobilised ligand", "concentration": "1 µM", "remaining binding [%]": 74}
